The values below come from ChEMBL document CHEMBL1255487, “Preclinical evaluation of the antifolate QN254, 5-chloro- N'6'-(2,5-dimethoxy-benzyl)-quinazoline-2,4,6-triamine, as an antimalarial drug candidate” (Antimicrob Agents Chemother, 2010).

One may read the Ki as the equilibrium dissociation constant of an inhibitor or competing ligand from its target. Usually IC50 stands for the concentration at which inhibition is half-maximal. The ED50 is the dose that gives a 50% effect, or the effect in half of the subjects.

The nature of series [1]: Binding affinity to wild type Plasmodium falciparum DHFR by competitive binding assay.
Series [2] can be described thus: Binding affinity to recombinant Plasmodium falciparum V1/S DHFR S108N, N51I, C59R, I164L mutant by competitive binding assay. Further details: species or system V1S.
Series [3] relates to Plasmodium berghei. As to the kind of experiment: Antimalarial activity against Plasmodium berghei ANKA infected in NMRI mice (Mus musculus) assessed as reduction in parasitemia at 3 times 30 mg/kg, perorally measured on day 3 postinfection. The series is classed as functional. Further details: scale not given: the % may be the effect or the level left. The conditions noted are these: route oral. Put shortly: (§1)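 P. berghei ANKA given intravenously to groups of 5 female NMRI mice (20–22 g): 0.2 ml of 1 × 10^8 parasitized erythrocytes/ml from a donor mouse. Oral dosing in 0.5% carboxymethyl cellulose. Parasitemia counted by microscopy. Activity is the control-minus-treated parasitemia difference, expressed as percent of untreated controls.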

Series [4] relates to Plasmodium berghei. Nature of the series: Antimalarial activity against Plasmodium berghei ANKA infected in NMRI mice (Mus musculus) assessed as mean survival time at 3 times 30 mg/kg, perorally. The format is functional. Conditions: route oral. Put shortly: (§2)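 Infection: 5 female NMRI mice (20–22 g) per group, inoculated intravenously with 0.2 ml of donor blood at 1 × 10^8 parasitized erythrocytes/ml. Oral administration in 0.5% carboxymethyl cellulose. Survival time recorded up to 30 days after infection and averaged per group.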

For series [5], the system named is Plasmodium berghei. As to the kind of experiment: Antimalarial activity against Plasmodium berghei ANKA infected in NMRI mice (Mus musculus) assessed as cure rate at 100 mg/kg, perorally administered as single dose measured on […]. The format is functional. The conditions noted are these: route oral. The method, boiled down: (§3)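 Female NMRI mice (20–22 g), 5 per group, infected intravenously with 0.2 ml of 1 × 10^8 parasitized erythrocytes/ml from a fresh donor mouse. Compound suspended in 0.5% carboxymethyl cellulose and given orally. Survival followed to day 30 post-infection; an animal was scored cured if it survived to day 30 without parasites.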

Series [6] concerns Plasmodium berghei. As to the kind of experiment: Antimalarial activity against Plasmodium berghei ANKA infected in NMRI mice (Mus musculus) assessed as cure rate at 3 times 30 mg/kg, perorally measured […]. The format is functional. The conditions noted are these: route oral. Put shortly: as §3
Series [7] has as its system Mus musculus. Nature of the series: Toxicity in NMRI mice (Mus musculus) infected with Plasmodium berghei ANKA at 100 mg/kg, perorally administered as single dose measured up to 30 days postinfection. The format is organism-based. Further details: dose 100 mg/kg, route oral. The conditions noted are these: in vivo, po, 720 h.
For series [8], the system named is Mus musculus. Nature of the series: Toxicity in NMRI mice (Mus musculus) infected with Plasmodium berghei ANKA at 3 times 30 mg/kg, perorally measured up to 30 days postinfection. The series is classed as organism-based. The arrangement: dose 30 mg/kg, route oral. The conditions noted are these: in vivo, po, 720 h.
In series [9] the test system is Plasmodium berghei. Nature of the series: Antimalarial activity against Plasmodium berghei ANKA infected in NMRI mice (Mus musculus) assessed as reduction in parasitemia at 100 mg/kg, perorally administered as single dose measured on day 3 postinfection. The format is functional. Further details: scale not given: the % may be the effect or the level left. The conditions noted are these: route oral. Put shortly: as §1

The subject of series [10] is Plasmodium falciparum. Nature of the series: Antimalarial activity against pyrimethamine-resistant Plasmodium falciparum clinical isolate harboring S108N, N51I mutation in DHFR assessed as decrease in parasitaemia. The series is classed as functional, organism-based. The method, boiled down:
(§4)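 P. falciparum grown in RPMI 1640 with 10% (v/v) human serum, 25 mM bicarbonate, 2 mM glutamine, 25 mM HEPES, 5 nM para-aminobenzoic acid and 23 nM folic acid. Parasites exposed to a concentration series. Read-out is [3H]hypoxanthine incorporation into nucleic acid. IC50 taken from non-linear regression of the dose–response curve.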

In series [11] the test system is Plasmodium falciparum. As to the kind of experiment: Antimalarial activity against pyrimethamine-resistant Plasmodium falciparum clinical isolate harboring S108N, C59R mutation in DHFR assessed as decrease in parasitaemia. The series is classed as functional, organism-based. The method, boiled down: as §4
Series [12] relates to Plasmodium falciparum. Nature of the series: Antimalarial activity against pyrimethamine-resistant Plasmodium falciparum clinical isolate harboring S108N, N51I, C59R mutation in DHFR assessed as decrease in parasitaemia. The series is classed as functional, organism-based. Put shortly:
as §4

The subject of series [13] is Plasmodium falciparum. Nature of the series: Antimalarial activity against pyrimethamine-resistant Plasmodium falciparum V1/S harboring S108N, N51I, C59R, I164L mutation in DHFR assessed as decrease in parasitaemia. Conditions: V1S. The format is functional, organism-based.
The target in the next series is T1, Dihydrofolate reductase (Homo sapiens, UniProt P00374).
T1 sequence (P00374 whole entry): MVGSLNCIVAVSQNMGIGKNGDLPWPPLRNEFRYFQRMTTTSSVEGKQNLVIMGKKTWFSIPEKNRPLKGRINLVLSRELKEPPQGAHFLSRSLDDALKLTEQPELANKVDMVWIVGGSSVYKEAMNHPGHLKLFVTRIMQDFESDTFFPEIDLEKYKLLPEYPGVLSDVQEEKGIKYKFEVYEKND
Nature of the series: Binding affinity to human recombinant DHFR expressed in Escherichia coli BL21(DE3) by competitive binding assay.

Series [14] in a line: Selectivity ratio of Ki for human recombinant DHFR to Ki for wild type Plasmodium falciparum DHFR.
In series [15] the test system is Plasmodium falciparum. Nature of the series: Selectivity ratio of Ki for recombinant Plasmodium falciparum V1/S DHFR S108N, N51I, C59R, I164L mutant to Ki for wild type Plasmodium falciparum DHFR.
Series [16] relates to Plasmodium berghei. As to the kind of experiment: Antimalarial activity against Plasmodium berghei ANKA infected in NMRI mice (Mus musculus) assessed as survival rate at 100 mg/kg, perorally administered as single dose. The conditions noted are these: route oral. The format is functional. The method, boiled down:
as §2

For series [17], the system named is Plasmodium berghei. As to the kind of experiment: Antimalarial activity against Plasmodium berghei ANKA infected in perorally dosed NMRI mice (Mus musculus) assessed as reduction in parasitemia administered as single dose measured on day 3 postinfection. The series is classed as functional. The conditions noted are these: for ED50 / ED90: po, 72 h.

On to `CC1(C)N=C(N)N=C(N)N1c1ccc(Cl)cc1` [CYCLOGUANIL], for which the inhibition constant (Ki) is 1.51 nM in [1] and 454 nM in [2].
On to `OC(c1cc(C(F)(F)F)nc2c(C(F)(F)F)cccc12)C1CCCCN1` (stereo unspecified) [MEFLOQUINE], for which the Activity is on record as 99.8% in the series with Plasmodium berghei [3]; 0% with Plasmodium berghei [5]; 0% with Plasmodium berghei [6]; 0% in the series on Mus musculus [7]; 0% in the series on Mus musculus [8]; 99.6% in the series with Plasmodium berghei [9]. The Survival with Plasmodium berghei [4] was determined as 14.3 days.
For `CCc1nc(N)nc(N)c1-c1ccc(Cl)cc1` [PYRIMETHAMINE], the figures for the inhibitory constant (Ki) in series [1] and in [2] were 0.59 nM and 385 nM, respectively. Moreover, the IC50 in the series with Plasmodium falciparum [10] was 371 nM; in the series with Plasmodium falciparum [11], 371 nM; in the series with Plasmodium falciparum [12], 778 nM; in the series on Plasmodium falciparum [13] it was 3690 nM.
`CC1(C)N=C(N)N=C(N)N1OCCCOc1cc(Cl)c(Cl)cc1Cl`: the inhibitory constant (Ki) in series [1] came out at 0.5 nM; in series [2], 1.9 nM; at Dihydrofolate reductase, 7.7 nM. Moreover, the Ratio Ki came to 15 in series [14] and 1.8 with Plasmodium falciparum [15].
For the compound `C[C@H]1[C@H](OC(=O)CCC(=O)O)O[C@@H]2O[C@@]3(C)CC[C@H]4[C@H](C)CC[C@@H]1[C@@]24OO3` [ARTESUNATE], the Activity came out at 98.7% in the series with Plasmodium berghei [3]; 0% in the series with Plasmodium berghei [5]; 0% in the series on Plasmodium berghei [6]; 0% with Mus musculus [7]; 0% in the series on Mus musculus [8]; 98% in the series with Plasmodium berghei [9]. For the same compound, the Survival in the series with Plasmodium berghei [16] was determined as 7 days; in the series on Plasmodium berghei [4] it was 12.2 days. Also, the 50% effective dose (ED50) in the series on Plasmodium berghei [17] turned out to be 5.9 mg/kg. In the series with Plasmodium berghei [17], the ED90 amounted to 20.5 mg/kg.
As for `CCN(CC)CCCC(C)Nc1ccnc2cc(Cl)ccc12` (stereo unspecified) [CHLOROQUINE], the Activity came to 98.8% with Plasmodium berghei [3]; 0% in the series with Plasmodium berghei [5]; 0% with Plasmodium berghei [6]; 0% in the series with Mus musculus [7]; 0% in the series with Mus musculus [8]; 89% with Plasmodium berghei [9]. Besides, the Survival came to 25.5 days with Plasmodium berghei [16] and 22.1 days with Plasmodium berghei [4]. The inhibition result with Plasmodium berghei [17] is “Dose dependent effect”. Moreover, the ED50 in the series with Plasmodium berghei [17] came out at 1.9 mg/kg. Moreover, the ED90 with Plasmodium berghei [17] stood at 4.2 mg/kg.
